Source: paper PMC7814465 (Cell reports, 2020)
Primed or numbered codes have the meaning given here. Ends that are not written are not given here. FITC′ = fluorescein isothiocyanate

What was measured:
[1] = tested on: TDP-43 (TDP-43-Tev-MBP/MBP-Tev-TDP-43-GFP); assay: TDP-43 condensate formation with DPRs, microscopy; type: biochemical; settings: TMR-labeled DPR, equimolar (1x) or two-fold (2x), 2 μM TDP-43/TDP-43-GFP, Tev cleavage, 200 mM NaCl, pH 7.5
Summary of the method: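 Size-exclusion-purified TDP-43-MBP-His (2 μM) was mixed with substoichiometric MBP-TDP-43-GFP-His (1:4–1:5). Condensates were imaged by laser scanning confocal microscopy.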

Impβ = assay: Pull-down from HeLa cytosol, Impβ; type: binding; settings: biotinylated peptide, western blot
Summary of the method: (§1)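 Biotin-DPR bait (5 μg per 10 μl beads) immobilised overnight with 2 mg/ml ovalbumin. Prey bound in B-buffer with 2 mg/ml BSA, washed without BSA, eluted in 2× SDS loading buffer. Two independent replicates.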

CRM1 = assay: Sedimentation assay, CRM1; type: biochemical
Summary of the method: (§2)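 Protein was 1 µM purified NTR alone, or 500 nM Impα with 500 nM Impβ. Samples were centrifuged 15 min at 21,000 g, 4°C. Equal volumes of supernatant and pellet were analysed by SDS-PAGE with Sypro-Ruby stain or western blot.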

[2] = tested on: nuclear import of GCR2-GFP2-cNLS in HeLa cells; assay: Hormone-induced nuclear import assay, cNLS reporter; type: cell-based; settings: 10 µM TMR-GR25, 2 h; three independent experiments, 14-61 cells
Summary of the method: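 HeLa cells were passaged at least twice in DMEM with 10% dialyzed FBS and expressed the GCR2-GFP2-MBP-cNLS reporter. They were pre-incubated 2 h with 10 µM TMR-labeled DPR peptide added once to serum-free imaging medium. Import was induced with 5 µM (final) dexamethasone, and spinning-disk live imaging ran 40–50 min at 2.5-min intervals. Only peptide-positive cells were quantified. N/C ratio is given as mean ± SEM of three experiments, with area under the curve compared by unpaired t test.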

[3] = tested on: GCR2-GFP2 reporter in cytoplasm; assay: FRAP of cytoplasmic GCR2-GFP2 reporter; type: cell-based; settings: 10 µM GR25, 2 h, dexamethasone; 34-38 cells, two independent experiments
TNPO3 = assay: Pull-down from HeLa cytosol, TNPO3; type: binding; settings: biotinylated peptide, western blot
Summary of the method: (§3)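 It was cleared at 21,000 g, 4°C. Cytosol was incubated under physiological buffer conditions with biotinylated DPR peptides immobilized on ovalbumin-blocked streptavidin beads, and bound NTRs were detected by western blot.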

TNPO1 = target: T1, TNPO1 (Homo sapiens, UniProt Q92973); assay: Pull-down from HeLa cytosol, TNPO1; type: binding; settings: biotinylated peptide, western blot
T1 sequence (Q92973 1-898): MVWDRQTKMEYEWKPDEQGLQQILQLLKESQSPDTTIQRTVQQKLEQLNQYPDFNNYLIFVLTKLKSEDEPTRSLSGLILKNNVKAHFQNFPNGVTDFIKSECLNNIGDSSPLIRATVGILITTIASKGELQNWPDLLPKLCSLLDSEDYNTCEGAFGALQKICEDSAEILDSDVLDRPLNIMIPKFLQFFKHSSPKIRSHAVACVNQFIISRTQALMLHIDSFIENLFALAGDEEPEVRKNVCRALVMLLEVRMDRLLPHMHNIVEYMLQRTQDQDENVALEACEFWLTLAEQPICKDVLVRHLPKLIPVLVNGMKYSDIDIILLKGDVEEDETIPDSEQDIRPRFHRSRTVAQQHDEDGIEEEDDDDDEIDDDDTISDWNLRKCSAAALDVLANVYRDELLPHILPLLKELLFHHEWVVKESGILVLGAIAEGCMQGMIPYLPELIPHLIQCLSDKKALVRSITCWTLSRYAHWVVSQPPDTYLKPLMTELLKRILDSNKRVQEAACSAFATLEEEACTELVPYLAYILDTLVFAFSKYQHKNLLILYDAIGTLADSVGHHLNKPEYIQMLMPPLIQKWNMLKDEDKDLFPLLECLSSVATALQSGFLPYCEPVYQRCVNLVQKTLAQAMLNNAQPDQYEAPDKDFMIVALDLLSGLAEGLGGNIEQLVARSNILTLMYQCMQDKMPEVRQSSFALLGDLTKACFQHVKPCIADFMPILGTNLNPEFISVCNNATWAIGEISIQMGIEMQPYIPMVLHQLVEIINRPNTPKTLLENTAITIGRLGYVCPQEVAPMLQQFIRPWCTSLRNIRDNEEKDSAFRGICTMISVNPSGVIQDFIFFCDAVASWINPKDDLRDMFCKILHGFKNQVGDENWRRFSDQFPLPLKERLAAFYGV
Summary of the method: as §3

[4] = tested on: GCR2-GFP2 reporter in HeLa cells; assay: Diffusion of reporter without NLS into nucleus; type: cell-based; settings: 10 µM TMR-GR25, 2 h; three independent experiments, 43-102 cells
Impα3 (His-Impα3) = assay: SDD-AGE oligomer formation, Impα3; type: biochemical, rat; settings: 10-fold molar excess: 2 μM importin, 20 μM TMR-DPR, pH 7.5, 200 mM NaCl, 1 h RT
Imp7 = assay: Pull-down from HeLa cytosol, Imp7; type: binding; settings: biotinylated peptide, western blot
Summary of the method: as §1

Impα1 = assay: Pull-down with purified Impα1; type: binding; settings: biotinylated peptide, purified Impα1, Figure S1E
Summary of the method: (§4)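 Streptavidin beads were blocked with 20 mg/ml ovalbumin, then loaded overnight with 5 µg biotinylated DPR peptide per reaction. 5 µg purified prey protein was added in 50 mM Tris pH 7.5, 200 mM NaCl, 1 mM MgCl2, 5% glycerol, 2 mM DTT, 2 mg/ml BSA. After washes, bound protein was eluted in SDS loading buffer and analysed by SDS-PAGE with Sypro-Ruby staining. Two independent replicates.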

Impb = settings: FRET sensors and bead Halo assays; ref Hayes et al., 2019; cited from earlier work
GAPDH in HeLa cytosol = assay: Sedimentation assay from HeLa cytosol, GAPDH; type: biochemical; settings: highest GR/PR concentrations
TNPO1 (His-TNPO1) = assay: SDD-AGE oligomer formation, TNPO1; type: biochemical; settings: 10-fold molar excess: 2 μM importin, 20 μM TMR-DPR, pH 7.5, 200 mM NaCl, 1 h RT
[5] = tested on: Impβ (His-S-Impβ, in the absence of Impα); assay: Sedimentation assay, Impβ alone; type: biochemical
Summary of the method: as §2

Impα3 [6] = assay: Pull-down from HeLa cytosol, Impα3; type: binding; settings: biotinylated peptide, western blot
Summary of the method: as §1

Impα3 [7] = assay: Pull-down with purified Impα3; type: binding, rat; settings: biotinylated peptide, purified Impα3, pH 7.5, 200 mM NaCl
Summary of the method: as §4

GST-GR25 / TDP-43 = assay: Sedimentation of GST-GR25 with TDP-43 and NTRs; type: biochemical; settings: anti-GST western blot, three independent experiments
Summary of the method: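 1 µM TDP-43-MBP-His was Tev-cleaved (20 µg/ml His-Tev, 60 min, 30°C) with or without equimolar GST-tagged DPR and/or NTRs. Samples were centrifuged 15 min at 21,000 g, 4°C. Equal volumes of supernatant and pellet were analysed by anti-GST western blot.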

[8] = tested on: NTRs (importins) from HeLa cytosol; assay: Pull-down from HeLa cytosol with biotinylated DPR, NTRs; type: binding; settings: immobilized biotinylated peptide, western blot
Summary of the method: as §3

TNPO1 (TEV-cleaved) = target: T2, TNPO1 (TEV-cleaved) (UniProt Q92973 1-898); assay: fluorescence polarisation
T2 sequence (looked up): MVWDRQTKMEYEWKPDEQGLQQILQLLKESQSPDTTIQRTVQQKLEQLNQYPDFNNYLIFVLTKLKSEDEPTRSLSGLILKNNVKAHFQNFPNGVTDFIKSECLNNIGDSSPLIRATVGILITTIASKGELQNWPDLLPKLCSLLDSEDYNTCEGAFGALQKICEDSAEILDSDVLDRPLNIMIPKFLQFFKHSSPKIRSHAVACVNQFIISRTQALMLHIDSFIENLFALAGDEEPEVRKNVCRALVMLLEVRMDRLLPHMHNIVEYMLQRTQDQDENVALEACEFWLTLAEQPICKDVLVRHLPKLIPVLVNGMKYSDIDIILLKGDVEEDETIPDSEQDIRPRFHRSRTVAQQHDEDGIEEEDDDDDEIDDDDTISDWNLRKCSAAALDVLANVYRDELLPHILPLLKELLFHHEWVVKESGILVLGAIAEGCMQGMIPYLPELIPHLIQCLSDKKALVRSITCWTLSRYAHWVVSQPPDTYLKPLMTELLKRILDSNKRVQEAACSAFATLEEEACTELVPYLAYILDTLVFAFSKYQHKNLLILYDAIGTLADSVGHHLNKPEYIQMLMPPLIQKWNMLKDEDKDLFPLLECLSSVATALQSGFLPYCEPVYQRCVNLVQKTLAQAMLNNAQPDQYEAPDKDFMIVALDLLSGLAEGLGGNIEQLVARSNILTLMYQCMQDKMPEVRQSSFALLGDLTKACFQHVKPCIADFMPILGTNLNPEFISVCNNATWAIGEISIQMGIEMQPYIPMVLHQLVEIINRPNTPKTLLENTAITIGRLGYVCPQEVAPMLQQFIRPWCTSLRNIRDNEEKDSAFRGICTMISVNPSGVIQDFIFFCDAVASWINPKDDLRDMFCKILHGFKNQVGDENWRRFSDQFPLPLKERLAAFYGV

[9] = 10-fold molar excess of TMR-labeled DPR, n = 3
[10] = extremely high concentrations (up to 40x)

## poly-GR: arginine-rich dipeptide repeat protein species; in the experiments mostly GR25
[1]
  TDP-43 condensate formation: formation of condensates
Impβ
  binding in pull-down: bound equally to both poly-GR and poly-PR
CRM1; [9]
  solubility of CRM1: remained mainly soluble
CRM1; [10]
  precipitation of CRM1, titration: only partial or no precipitation
[2]
  nuclear import of cNLS reporter (N/C ratio): reduced nuclear import
[3]
  mobility of GCR2-GFP2 reporter in cytoplasm (FRAP): unchanged
TNPO3
  binding in pull-down: bound preferentially to poly-GR
TNPO1
  binding in pull-down: bound preferentially to poly-GR
[4]
  diffusion of reporter without NLS into nucleus (N/C ratio): only mildly affected
Impα3 (His-Impα3)
  oligomer formation of Impα3 (SDS-resistant): SDS-resis-tant oligomers
Imp7
  binding in pull-down: bound equally to both poly-GR and poly-PR
Impα1
  direct binding in pull-down: preferentially to poly-GR
Impb
  direct binding to Impb in vitro: direct binding
GAPDH in HeLa cytosol
  precipitation of GAPDH from HeLa cytosol: not precipitated
TNPO1 (His-TNPO1)
  oligomer formation of TNPO1 (SDS-resistant): SDS-resis-tant oligomers
[5]; [9]
  solubility of Impβ: remained mainly soluble
[5]; [10]
  precipitation of Impβ, titration: only partial or no precipitation
Impα3 [6]
  binding in pull-down: bound equally to both poly-GR and poly-PR
Impα3 [7]
  direct binding in pull-down: preferentially to poly-GR

## GST-GR25: recombinant GST fusion of GR25
GST-GR25 / TDP-43; absence of TDP-43
  solubility of GST-GR25: completely soluble
GST-GR25 / TDP-43; presence of cleaved TDP-43
  solubility of GST-GR25: moved efficiently into the pellet fraction

## GP25: non-charged control DPR (GPGPGPGPGPGPGPGPGPGPGPGPGPGPGPGPGPGPGPGPGPGPGPGPGP; not fully specified; also: biotin, position not given here)
[8]
  binding in pull-down: not to the non-charged control DPR GP25

## TMR-GR25: tetramethylrhodamine (TMR)-labeled GR25 (GRGRGRGRGRGRGRGRGRGRGRGRGRGRGRGRGRGRGRGRGRGRGRGRGR; also: TMR label, position not given here)
Impα3 (His-Impα3)
  oligomer formation of Impα3 (SDS-resistant): oligomer formation
TNPO1 (His-TNPO1)
  oligomer formation of TNPO1 (SDS-resistant): oligomer formation

## TMR-PR25: tetramethylrhodamine (TMR)-labeled PR25 (PRPRPRPRPRPRPRPRPRPRPRPRPRPRPRPRPRPRPRPRPRPRPRPRPR; also: TMR label, position not given here)
Impα3 (His-Impα3)
  oligomer formation of Impα3 (SDS-resistant): oligomer formation
TNPO1 (His-TNPO1)
  oligomer formation of TNPO1 (SDS-resistant): oligomer formation

## poly-GP: non-charged DPR species; in the experiments GP25 (GPGPGPGPGPGPGPGPGPGPGPGPGPGPGPGPGPGPGPGPGPGPGPGPGP; not fully specified; also: biotin, position not given here) [reference compound]
[1]
  TDP-43 condensate formation: no effect
Impα3 (His-Impα3)
  oligomer formation of Impα3 (SDS-resistant): not poly-GP
TNPO1 (His-TNPO1)
  oligomer formation of TNPO1 (SDS-resistant): not poly-GP

B1: FITC-GR25 (peptide)
peptide: {FITC′}-GRGRGRGRGRGRGRGRGRGRGRGRGRGRGRGRGRGRGRGRGRGRGRGRGR
TNPO1 (TEV-cleaved)
  Kd: ~200 nM

B2: FITC-PR25 (peptide)
peptide: {FITC′}-PRPRPRPRPRPRPRPRPRPRPRPRPRPRPRPRPRPRPRPRPRPRPRPRPR
TNPO1 (TEV-cleaved)
  Kd: ~200 nM
